Laboratory results as given in ChEMBL document CHEMBL3603837, “Indole Glucocorticoid Receptor Antagonists Active in a Model of Dyslipidemia Act via a Unique Association with an Agonist Binding Site” (J Med Chem, 2015).
Calls of active or inactive are those of the source. The calls are words filed in the database; no cut-off is given here.

Tests used:
[1] = biological target: T1, Estrogen receptor (Homo sapiens) (UniProt P03372); assay: Binding affinity to human estrogen receptor expressed in HEK293 cells by scintillation counting based radioligand competition binding assay; format: cell-based
T1 sequence (whole entry): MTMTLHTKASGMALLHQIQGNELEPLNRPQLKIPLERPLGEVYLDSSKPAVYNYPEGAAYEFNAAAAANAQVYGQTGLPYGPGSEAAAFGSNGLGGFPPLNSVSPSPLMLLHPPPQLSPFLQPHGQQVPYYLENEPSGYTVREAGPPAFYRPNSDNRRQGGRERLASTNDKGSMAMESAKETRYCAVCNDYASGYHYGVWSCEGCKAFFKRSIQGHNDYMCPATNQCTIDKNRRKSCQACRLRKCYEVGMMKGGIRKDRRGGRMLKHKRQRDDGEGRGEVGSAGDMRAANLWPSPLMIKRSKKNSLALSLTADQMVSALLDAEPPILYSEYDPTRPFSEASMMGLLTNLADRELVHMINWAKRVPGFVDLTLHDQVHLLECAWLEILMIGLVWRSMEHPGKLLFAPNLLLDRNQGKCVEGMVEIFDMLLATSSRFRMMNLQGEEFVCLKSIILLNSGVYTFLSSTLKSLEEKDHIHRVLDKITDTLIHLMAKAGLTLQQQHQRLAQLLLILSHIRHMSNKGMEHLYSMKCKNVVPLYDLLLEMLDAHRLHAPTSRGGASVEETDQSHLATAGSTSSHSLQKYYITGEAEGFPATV

Glucocorticoid receptor [2] = biological target: T2, Glucocorticoid receptor (Homo sapiens, UniProt P04150); assay: Displacement of [3H]-dexamethasone from human glucocorticoid receptor expressed in HEK293 cells by scintillation counting based radioligand competition binding assay; format: cell-based
T2 sequence (P04150 whole entry): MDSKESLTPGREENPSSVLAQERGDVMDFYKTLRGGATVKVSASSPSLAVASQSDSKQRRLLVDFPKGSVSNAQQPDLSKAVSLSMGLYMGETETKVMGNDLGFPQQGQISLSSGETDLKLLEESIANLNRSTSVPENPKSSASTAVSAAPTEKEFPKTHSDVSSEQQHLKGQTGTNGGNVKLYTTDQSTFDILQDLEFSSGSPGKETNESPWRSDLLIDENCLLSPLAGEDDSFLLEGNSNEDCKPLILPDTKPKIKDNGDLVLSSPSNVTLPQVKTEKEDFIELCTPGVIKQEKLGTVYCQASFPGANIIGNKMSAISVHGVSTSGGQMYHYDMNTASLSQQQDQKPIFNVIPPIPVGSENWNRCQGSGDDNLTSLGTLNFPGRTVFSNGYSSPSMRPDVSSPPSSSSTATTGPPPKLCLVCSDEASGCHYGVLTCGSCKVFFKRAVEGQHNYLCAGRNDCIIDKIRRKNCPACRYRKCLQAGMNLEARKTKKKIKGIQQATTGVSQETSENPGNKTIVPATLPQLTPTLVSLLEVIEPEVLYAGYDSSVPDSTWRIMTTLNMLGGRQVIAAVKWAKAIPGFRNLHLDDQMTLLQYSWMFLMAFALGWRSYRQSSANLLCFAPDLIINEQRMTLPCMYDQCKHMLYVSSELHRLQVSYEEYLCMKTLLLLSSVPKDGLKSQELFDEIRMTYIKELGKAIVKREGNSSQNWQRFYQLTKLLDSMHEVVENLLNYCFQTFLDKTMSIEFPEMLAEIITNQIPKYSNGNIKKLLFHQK

Glucocorticoid receptor [3] = biological target: T2, Glucocorticoid receptor; assay: Antagonist activity against glucocorticoid receptor (unknown origin) expressed in HEK293 cells by GRE-dependent luciferase reporter gene assay; format: cell-based
Glucocorticoid receptor [4] = biological target: T3, Glucocorticoid receptor (Rattus norvegicus, UniProt P06536); assay: Antagonist activity against glucocorticoid receptor in rat H4-IIE cells assessed as inhibition of dexamethasone-induced receptor transactivation pre-incubated for 1 hr before dexamethasone addition and measured 24 hrs post dexamethasone stimulation by tyrosine aminotransferase enzyme assay; format: cell-based
T3 sequence (P06536 whole entry): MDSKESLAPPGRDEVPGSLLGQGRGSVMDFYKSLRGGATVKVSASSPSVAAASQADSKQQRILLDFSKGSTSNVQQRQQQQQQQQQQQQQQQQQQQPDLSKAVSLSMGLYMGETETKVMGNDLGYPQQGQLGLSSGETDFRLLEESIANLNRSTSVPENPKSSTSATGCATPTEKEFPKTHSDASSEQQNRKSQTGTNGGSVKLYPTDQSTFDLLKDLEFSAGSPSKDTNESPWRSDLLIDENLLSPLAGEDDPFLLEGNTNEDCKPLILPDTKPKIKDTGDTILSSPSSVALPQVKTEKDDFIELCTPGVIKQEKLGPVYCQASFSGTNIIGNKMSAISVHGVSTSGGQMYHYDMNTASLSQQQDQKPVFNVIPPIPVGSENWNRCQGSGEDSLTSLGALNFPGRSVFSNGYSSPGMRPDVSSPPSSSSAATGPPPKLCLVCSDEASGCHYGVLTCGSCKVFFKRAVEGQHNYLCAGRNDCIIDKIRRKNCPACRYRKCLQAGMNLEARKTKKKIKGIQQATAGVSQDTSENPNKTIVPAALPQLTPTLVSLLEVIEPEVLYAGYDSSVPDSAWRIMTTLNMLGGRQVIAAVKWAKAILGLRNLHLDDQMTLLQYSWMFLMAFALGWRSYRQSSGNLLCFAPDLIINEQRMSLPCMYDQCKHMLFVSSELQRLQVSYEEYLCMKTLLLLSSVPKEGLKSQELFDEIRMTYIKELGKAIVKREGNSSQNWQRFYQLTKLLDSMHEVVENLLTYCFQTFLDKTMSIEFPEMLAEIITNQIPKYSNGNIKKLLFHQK

[5] = biological target: T4, Glucocorticoid receptor (Rattus norvegicus) (UniProt P06536); assay: Agonist activity at glucocorticoid receptor in rat H4-IIE cells assessed as receptor transactivation incubated for 24 hrs by tyrosine aminotransferase enzyme assay; format: cell-based
T4 sequence (whole entry): T3 sequence (P06536 whole entry)
How it was run: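 Rat hepatoma H4IIEC3 cells grown in DMEM with 10% FBS, plated at 100000 cells/well overnight at 37 °C, 5% CO2, then switched to DMEM/F12 with 5% CS-FBS for 24 h. Test compounds at about 0.09 nM–25 μM for 24 h. Lysates given TAT substrate (4.74 mM L-tyrosine, 13.3 mM α-ketoglutarate, pH 7.6) for 2 h at 37 °C, then KOH. A340 read against a standard curve; EC50 from four-parameter logistic fit.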

[6] = biological target: T5, Glucocorticoid receptor (Homo sapiens) (UniProt P04150); assay: Agonist activity at glucocorticoid receptor (unknown origin) expressed in HEK293 cells by GRE-dependent luciferase reporter gene assay; format: cell-based
T5 sequence (whole entry): T2 sequence (P04150 whole entry)

[7] = Cmax in rat at 3 mg/kg, po; format: ADME, organism-based; parameters: dose 3 mg/kg, route oral; settings: in vivo
[8] = Oral bioavailability in rat at 3 mg/kg; format: ADME, organism-based; settings: in vivo
[9] = Half life in rat at 1 mg/kg, iv; format: ADME, organism-based; settings: in vivo
[10] = Volume of distribution at steady state in rat at 1 mg/kg, iv; format: ADME, organism-based; settings: in vivo, read-out: Vdss
[11] = AUC in rat at 1 mg/kg, iv; format: ADME, organism-based; settings: in vivo
[12] = Tmax in rat at 3 mg/kg, po; format: ADME, organism-based; settings: in vivo

SMILES	Activity [1]	Ki (Glucocorticoid receptor [2])	IC50 (Glucocorticoid receptor [3])	IC50 (Glucocorticoid receptor [4])	Activity [5]	Activity [6]	other results
CS(=O)(=O)Nc1cccc2cc[nH]c12	inactive	0.05 µM	–	–	–	–	–
COc1ccccc1-c1c[nH]c2c(NS(C)(=O)=O)cccc12	inactive	0.00306 µM	0.235 µM	1.18 µM	–	–	–
COc1cc(F)ccc1-c1c(Cc2ccccc2)[nH]c2c(NS(C)(=O)=O)cc(C(C)C)cc12	inactive	0.000543 µM	0.00754 µM	0.292 µM	inactive	inactive	–
COc1ccc(F)cc1-c1c(-c2ccccc2)[nH]c2c(NS(C)(=O)=O)cccc12	inactive	0.0537 µM	–	–	–	–	–
COc1cc(NS(C)(=O)=O)c2[nH]c(C)c(-c3cc(F)ccc3OC)c2c1	inactive	0.115 µM	–	–	–	–	–
COc1cc(F)ccc1-c1c(C)[nH]c2c(NS(C)(=O)=O)cc(F)cc12	inactive	0.00132 µM	0.022 µM	0.0634 µM	inactive	inactive	–
COc1cc(NS(C)(=O)=O)c2[nH]c(C)c(-c3ccccc3)c2c1	inactive	0.0398 µM	–	–	–	–	–
CS(=O)(=O)Nc1cccc2c(-c3cccc(Cl)c3)c[nH]c12	inactive	0.00504 µM	0.18 µM	0.076 µM	–	–	–
COc1cc(F)ccc1-c1c(CN(C)Cc2ccccc2)[nH]c2c(NS(C)(=O)=O)cc(C(C)(C)C)cc12	inactive	–	–	0.0144 µM	inactive	–	–
CS(=O)(=O)Nc1cccc2c(-c3ccc(F)cc3)c[nH]c12	inactive	0.0946 µM	–	–	–	–	–
COc1ccc(Cl)cc1-c1c[nH]c2c(NS(C)(=O)=O)cccc12	inactive	0.00545 µM	0.143 µM	1.25 µM	inactive	inactive	–
COc1cc(F)ccc1-c1c(CN(C)Cc2ccccc2)[nH]c2c(NS(C)(=O)=O)cc(C(C)C)cc12	inactive	0.00122 µM	0.00276 µM	0.0106 µM	inactive	inactive	Cmax [7]: 63.3 ng/mL; bioavailability [8]: 51.9%; half-life [9]: 3.96 h; Vd [10]: 13.8 L/kg; AUC [11]: 315 ng·h/mL; Tmax [12]: 4 h
COc1cc(F)ccc1-c1c(CN(C)Cc2ccccc2)[nH]c2c(N)cc(F)cc12	inactive	–	–	–	–	–	–
